A selection: hits, their analogues and other compounds. The true share with any hit is near 1.9%.
LEDGF integ inh = blockers of LEDGF/p75-dependent integrase strand transfer – biochemical, TR-FRET, high throughput, primary screen. HIV-1 integrase (with human LEDGF/p75). TR-FRET IN-LEDGF/p75 DNA integration, Eu/Cy5. 370,000 tested, 0.64% active. inhibition, % at 3.7 µM;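 active = inhibition above the screen-wide mean plus 3 SD, cut at about 13% in these data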;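 also: signal is the Cy5 over europium emission ratio at 671 and 618 nm; 0% = plate median of compound wells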
TDP2 inh = human TDP2 enzyme inhibitors, primary screen, biochemical, epi absorbance, recombinant enzyme; Tyrosyl-DNA phosphodiesterase 2 (Homo sapiens), O95551; T5PNP hydrolysis, p-nitrophenol absorbance 415 nm; inhibition, % at 12.8 µM; 370,000 tested, 0.34% active; AID 720702, 2013;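 active = inhibition above the mean of all tested compounds plus 3 SD, set per campaign, cut at about 25% in these data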;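 also: 0% = DMSO with enzyme and 100% = buffer with substrate but no TDP2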
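Read-out basis: percent inhibition. System: recombinant human TDP2. Buffer or medium: Mg2+-containing Tris-HCl buffer, pH 7.5. Repeats: single replicate. Timing: reaction 2 h, 37 °C. Benchmarks: high control without enzyme, low control DMSO plus TDP2. Probe or stimulus: 5 mM T5PNP. Doses: 12.8 µM only. Measured by: epi absorbance of p-nitrophenol freed from T5PNP by hydrolysis.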
Rin1 Abl inh = inhibitors of Rin1-Abl protein binding, primary screen, biochemical, TR-FRET. Tyrosine-protein kinase ABL1 (Homo sapiens) + Ras and Rab interactor 1 (Homo sapiens), …. inhibition, % at 7.35 µM. 360,000 tested, 0.4% active. AID 588664, 2011; in the data active = inhibition above about 5%, passing the limit was not always enough
MBD2 DNA inh = inhibitors of MBD2 binding to methylated DNA, primary screen, biochemical, TR-FRET, DNA-binding domain, human | inhibition, % at 4.4 µM | MBD2 binding to methylated oligonucleotide | 370,000 tested, 0.31% active | Methyl-CpG-binding domain protein 2 (Homo sapiens), Q9UBB5 | AID 686964, 2013; in the data active = inhibition above about 13%
UHRF1 MBD2 ctr = UHRF1 methylated DNA binding inhibitors, primary screen, counter-screen for MBD2 inhibitor project, biochemical, TR-FRET, human UHRF1, single concentration | inhibition, % at 4.4 µM | UHRF1 binding to methylated oligo | 370,000 tested, 0.75% active | AID 687016, 2013;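 also: UHRF1 SRA domain binding a hemimethylated CpG hairpin DNA probe; 0% = median of test compound wells and 100% = reference inhibitor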
Rin1 Abl conf = Rin1-Abl binding inhibitor retest, confirmation, biochemical, TR-FRET; shares compounds with Rin1 Abl inh; purified proteins; inhibition, % at 7.35 µM; 1,300 tested, 49% active; in the data active = inhibition above about 6.5%
GFP quencher = GFP fluorescence inhibitors and quenchers, artefact control for Rin1-Abl interaction inhibitor project, biochemical | shares compounds with Rin1 Abl inh | inhibitors/quenchers counterscreen | inhibition, % at 6.75 µM | 1,300 tested, 8.5% active; in the data active = inhibition above about 6.5%;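 also: ABL1-eGFP fusion protein alone without its partner RIN1-SBP; 0% = protein with vehicle and 100% = wells lacking protein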
UHRF1 DNA bind = UHRF1 methylated DNA binding inhibitors, counter-screen for MBD2 inhibitor project, biochemical, TR-FRET, human UHRF1. shares compounds with MBD2 DNA inh. UHRF1 binding to methylated oligonucleotide. inhibition, % at 4.4 µM. 1,000 tested, 25% active;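 also: UHRF1 SRA domain binding a labeled hemimethylated CpG hairpin DNA; 0% = vehicle only and 100% = reference inhibitor with vehicle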
MBD2 DBD conf = inhibitors of MBD2 binding to methylated DNA, confirmation, biochemical, TR-FRET, DNA-binding domain, human; inhibition, % at 4.4 µM; AID 720531, 2013; shares compounds with MBD2 DNA inh; 1,000 tested, 26% active; TR-FRET MBD2-DBD binding to methylated oligonucleotide; in the data active = inhibition above about 14%
IN multimer act = HIV-1 IN multimer formation enhancers, counter-screen for LEDGF/p75 integration inhibitor project, biochemical, TR-FRET; TR-FRET HIV-1 integrase multimerization; activation, % at 7.7 µM; shares compounds with LEDGF integ inh; AID 1053131, 2014; 2,000 tested, 17% active; in the data active = activation above about 8.9%
TRFRET interf = TR-FRET optical interference artefacts, confirmation, artefact control for LEDGF/p75-dependent integration inhibitor project, biochemical, HIV-1 IN multimerization. shares compounds with LEDGF integ inh. TR-FRET optical interference counterscreen. inhibition, % at 7.7 µM. 2,000 tested, under 10 active. AID 1053135, 2014;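 active = inhibition above the mean over all tested compounds plus 3 SD, which no compound reached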;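 also: 0% = integrase with antibodies and DMSO and 100% = antibodies without integrase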
IN-LEDGF confirm = inhibitors of HIV-1 IN-LEDGF/p75 DNA integration, confirmation, biochemical, TR-FRET | shares compounds with LEDGF integ inh | TR-FRET LEDGF/p75-dependent HIV-1 integration | inhibition, % at 3.7 µM | 2,000 tested, 36% active; in the data active = inhibition above about 14%
* hit, by the source's call; . = not tested or not shown. Rule as the data show it, unless noted: active = inhibition above about 21%; inactive = the rest.

SMILES	LEDGF integ inh	TDP2 inh	Rin1 Abl inh	MBD2 DNA inh	UHRF1 MBD2 ctr	UHRF1 DNA bind	MBD2 DBD conf	others
O=c1ccc2cc(O)c(O)cc2o1	93.6*	9.2	-2.7	71.0*	93.7*	5.4	4.3	IN multimer act=7.1;TRFRET interf=-35.9;IN-LEDGF confirm=6.3
COc1cc(/C=C2\CCc3c2nc2ccccc2c3C(=O)O)cc(OC)c1OC	25.9*	2.7	2.4	25.7*	48.5*	33.9*	14.5*	IN multimer act=7.4;TRFRET interf=-37.4;IN-LEDGF confirm=33.9*
CC(=O)c1cccc(N(CC(=O)NCC2CCCO2)C(=O)CCC(=O)Nc2cc(C)on2)c1 (configuration not stated)	-3.1	-6.8	2.1	0.7	0.9	.	.
C/C(=N/NC(=O)c1cc(O)c(O)c(O)c1)c1ccc([N+](=O)[O-])cc1	31.2*	-2.0	40.8*	4.7	21.9*	.	.	Rin1 Abl conf=45.9*;GFP quencher=20.6*;IN multimer act=19.4*;TRFRET interf=-97.9;IN-LEDGF confirm=51.3*
CCN(C[C@H]1N[C@@](C)(C(=O)OC)[C@H]2C(=O)N(C)C(=O)[C@@H]12)C(=O)Nc1ccc(C(F)(F)F)cc1	0.5	0.7	1.4	14.8*	21.6*	8.5	3.5
Cc1[nH]n(-c2ccccc2)c(=O)c1/C=N/O	4.3	14.6	2.0	-9.5	-8.8	.	.
O=C(CSc1ccc(-c2cccs2)nn1)Nc1ccccc1	-3.6	11.8	-2.9	8.1	-1.3	.	.
NC1=NS(=O)(=O)Nc2ccccc21	-1.6	2.7	.	-0.4	1.1	.	.
CCc1ccc(-c2cc(C)no2)cc1S(=O)(=O)NCCCN1CCN(c2ccccc2)CC1	-4.4	6.6	-3.5	1.6	4.3	.	.
c1coc(-c2nnc3sc(Cc4cccs4)nn23)c1	38.2*	-15.3	2.4	18.7*	71.3*	8.0	8.8	IN multimer act=5.5;TRFRET interf=-27.7;IN-LEDGF confirm=17.6*
CCCNS(=O)(=O)c1ccc(OCC(=O)Nc2ccc3c(c2)OCCO3)c(C)c1	1.3	2.8	1.4	-1.0	-1.1	.	.
COc1ccccc1-c1ccc(/C=C2/C=C(C)OC2=O)o1	9.7	-2.8	0.9	0.9	-3.3	.	.
COCCNc1nnc(Cc2ccc(OC)c(OC)c2)c(=O)[nH]1	-5.0	1.1	-0.9	4.0	1.4	.	.
NC1=NC(=O)/C(=C\c2ccco2)S1	61.5*	10.5	4.9	23.7*	67.5*	47.1*	23.8*	IN multimer act=29.6*;TRFRET interf=-105.5;IN-LEDGF confirm=50.2*
C=CCN1[C@@H](C)COc2cc(N3CCSCC3)ccc2S1(=O)=O	4.2	-1.9	.	0.2	-4.2	.	.
O=C(NCC1COc2ccccc2O1)c1ccc(NC(=O)c2c(Cl)cccc2Cl)cc1 (configuration not stated)	0.8	10.5	.	-4.5	-1.0	.	.
NC(=O)c1ccc(NC(=O)CSc2nnc(-c3ccccc3)n2-c2ccccc2)cc1	0.1	5.7	.	-3.4	3.5	.	.
Cc1nc(S/C(=C\c2ccc(-c3ccc(C(=O)O)c(Cl)c3)o2)C(=O)O)n[nH]1	60.3*	15.2	-1.0	27.1*	88.3*	53.1*	10.4	IN multimer act=18.2*;TRFRET interf=-91.7;IN-LEDGF confirm=32.3*
CN(C)S(=O)(=O)c1cccc(NC(=S)N/N=C/c2ccc(O)c(O)c2O)c1	55.3*	3.7	26.6*	3.6	14.7	.	.	Rin1 Abl conf=18.4*;GFP quencher=10.3*;IN multimer act=18.9*;TRFRET interf=-67.2;IN-LEDGF confirm=41.4*
COc1ccc(/C=C2/SC(=S)N(n3c(C)ccc3C)C2=O)cc1	5.9	9.0	2.1	13.5*	21.8*	11.6	3.3
Oc1cc2c(cc1O)C1c3ccc(O)c(O)c3OCC1(O)C2 (configuration not stated)	89.1*	-2.1	31.2*	9.1	11.9	.	.	Rin1 Abl conf=30.9*;GFP quencher=19.6*;IN multimer act=40.7*;TRFRET interf=-205.2;IN-LEDGF confirm=78.6*
CC(Oc1ccccc1Cl)C(=O)/C=C/N(C)C (configuration not stated)	-2.9	3.8	-3.0	17.5*	-3.9	7.3	2.9
C=CCN1C(=O)[C@@H](CC(=O)N2CCCCC2)[C@]2(C(=O)OC)CCCCC=C12	-0.8	-8.4	.	-2.7	2.2	.	.
COCc1cc(=O)n2[nH]c(-c3ccco3)cc2n1	-2.8	5.8	-1.1	3.7	-1.5	.	.
CN(C)c1ccc(O)c2c1CC1CC3[C@@H](N(C)C)C(=O)C(C(N)=O)C(=O)[C@]3(O)C(=O)C1C2=O (some centres not stated)	37.1*	4.9	13.4*	4.3	10.6	.	.	Rin1 Abl conf=7.8*;GFP quencher=3.1;IN multimer act=5.0;TRFRET interf=-25.0;IN-LEDGF confirm=6.7
SMILES	LEDGF integ inh	TDP2 inh	Rin1 Abl inh	MBD2 DNA inh	UHRF1 MBD2 ctr	UHRF1 DNA bind	MBD2 DBD conf	others
COC(=O)c1ccc(NCc2cc(O)ccc2O)cc1O	-0.4	4.1	-2.3	1.6	-5.9	.	.
O=C1/C(=C/C=C/c2ccco2)SC(=S)N1NS(=O)(=O)c1ccccc1	70.5*	22.0	12.5*	68.7*	96.7*	88.1*	51.5*	Rin1 Abl conf=4.6;GFP quencher=25.7*;IN multimer act=20.3*;TRFRET interf=-72.6;IN-LEDGF confirm=76.2*
Cc1ccc2nc(C(C)(C)C)c(Cc3ccccc3C(F)(F)F)n2c1	0.2	-4.2	0.6	14.9*	21.0*	8.1	6.5
CCCCCCC(=O)NC1CCCCN(Cc2ccc(Cl)cc2)C1=O (configuration not stated)	-2.2	-2.5	.	-3.0	0.0	.	.
Oc1c(CN2CCOCC2)cc(CN2CCOCC2)c(O)c1O	84.2*	-8.2	22.8*	34.8*	70.4*	6.0	6.5	Rin1 Abl conf=7.0*;GFP quencher=5.8;IN multimer act=4.6;TRFRET interf=-16.4;IN-LEDGF confirm=26.5*
Cc1ccc(C(=O)NCC(=O)NC2CCC(C)CC2)s1 (configuration not stated)	0.5	4.4	1.9	97.9*	-0.6	3.8	1.2
